Laboratory results reported in ChEMBL document CHEMBL3352796, “Enantioselective Synthesis and Profiling of Two Novel Diazabicyclooctanone β-Lactamase Inhibitors” (ACS Med Chem Lett, 2014).

Legend:
[1] = Inhibition of Enterobacter cloacae KPC-2 pre-incubated with enzyme for 5 mins before nitrocefin substrate addition by colorimetric assay
[2] = Hydrolytic solution stability in pH 7.4 aqueous phosphate buffer at 70 degC by HPLC-UV method; type: physicochemical
Method in brief: (§1)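 Compound held in aqueous phosphate buffer, pH 7.4, at 37 °C or 70 °C. Hydrolytic stability is reported as half-life in hours.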

Klebsiella pneumoniae [3] = assay: Inhibition of Klebsiella pneumoniae CTX-M-15 pre-incubated with enzyme for 5 mins before nitrocefin substrate addition by colorimetric assay
[4] = Inhibition of Pseudomonas aeruginosa AmpC pre-incubated with enzyme for 5 mins before nitrocefin substrate addition by colorimetric assay
Klebsiella pneumoniae [5] = assay: Inhibition of Klebsiella pneumoniae OXA-48 pre-incubated with enzyme for 5 mins before nitrocefin substrate addition by colorimetric assay
[6] = Hydrolytic solution stability in pH 7.4 aqueous phosphate buffer at 37 degC by HPLC-UV method; type: physicochemical; method in brief: as §1

Structure (SMILES)	IC50 [1]	half-life [2]	IC50 (Klebsiella pneumoniae [3])	IC50 [4]	IC50 (Klebsiella pneumoniae [5])	half-life [6]
NC(=O)[C@@H]1[C@H]2C[C@H]2[C@@H]2CN1C(=O)N2OS(=O)(=O)[O-].[Na+]	6.7 µM	> 15800 min	480 nM	2 µM	28 µM	
NC(=O)[C@@H]1[C@@H]2C[C@@H]2[C@@H]2CN1C(=O)N2OS(=O)(=O)[O-].[Na+]	0.85 µM	492 min	140 nM	4.5 µM	1.3 µM	4.67 days
C[C@]1(Cn2ccnn2)[C@H](C(=O)O)N2C(=O)C[C@H]2S1(=O)=O [TAZOBACTAM]	39 µM	462 min	< 7 nM	3.4 µM	3.6 µM	
